# Tcruzi prolif = inhibitors of T. cruzi proliferation | T. cruzi beta-gal in NIH3T3, GalScreen luminescence, 90 h | inhibition, % at 8.34 µM | 5.9% of 77,000 active | AID 624255;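 active = mean inhibition above about 93%, with at least 55% of replicates each passing it, limit read from the data, passing the limit was not always enough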
# KDM4C inh = inhibitors of human demethylase GASC-1 KDM4C; AID 720574; GST-KDM4C 2-372, H3K9me3 peptide, LANCE TR-FRET; inhibition, % at 12.5 µM; Q9H3R0; 0.15% of 96,000 active;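 active = mean replicate inhibition above about 25%, with at least 55% of replicates also reaching it, limit read from the data, passing the limit was not always enough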
# Target sequence (Q9H3R0 2-372 limits assumed): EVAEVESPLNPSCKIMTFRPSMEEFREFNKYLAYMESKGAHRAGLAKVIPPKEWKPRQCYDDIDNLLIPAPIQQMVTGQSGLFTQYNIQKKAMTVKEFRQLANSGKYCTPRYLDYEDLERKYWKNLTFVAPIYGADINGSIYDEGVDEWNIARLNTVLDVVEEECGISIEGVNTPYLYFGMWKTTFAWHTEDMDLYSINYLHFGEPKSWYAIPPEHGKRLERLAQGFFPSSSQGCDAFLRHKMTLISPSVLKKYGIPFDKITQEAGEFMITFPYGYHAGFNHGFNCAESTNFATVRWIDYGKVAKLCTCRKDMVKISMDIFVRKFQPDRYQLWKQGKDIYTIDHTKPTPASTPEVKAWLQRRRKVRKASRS
#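 Assay system: GST-GASC-1 enzyme fragment 2-372 | Amount: 10 nM enzyme | Medium: HEPES buffer, pH 7.5, plus ascorbate | Reagent: H3K9me3 peptide substrate, Fe(II), 2-oxoglutarate | Doses: Single-point compound screen | Incubation: 30 min demethylation and 1 h detection at room temperature | Measured by: LANCE TR-FRET, excitation 340 nm, emissions 618 and 671 nm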
# IDH1 mut inh = blocks human IDH1 R132H reductase activity; O75874; diaphorase/resazurin fluorescence, 60 min; inhibition, % at 10 µM; 0.18% of 70,000 active; AID 624101; in the data active = inhibition above about 34%
# Pf Dd2 inh = inhibitors of Plasmodium falciparum Dd2 growth; P. falciparum Dd2 growth, SYBR Green, 72 h; stronger effect = lower value; activity change, % at 10 µM; 2.3% of 94,000 active; in the data active = activity change below about -80%
# Numbers stand for hits; 0 = inactive; ? = inconclusive; - = no result shown; ! = repeats disagree. This is a sample that favours compounds with a hit; in the whole collection about 5.8% have one here.
SMILES,Tcruzi prolif,KDM4C inh,IDH1 mut inh,Pf Dd2 inh
CO[C@@H]1CN(C)C(=O)c2ccc(NC(=O)Nc3cccc(Cl)c3)cc2OC[C@@H](C)NC[C@H]1C,0,0,0,-83.6
C[C@@H]1CN([C@@H](C)CO)C(=O)c2cc(NS(=O)(=O)c3cccs3)ccc2O[C@@H](C)CCCCO[C@@H]1CN(C)S(=O)(=O)c1ccc(F)cc1,0,0,-,-83.0
C[C@H](CO)N1C[C@H](C)[C@@H](CN(C)S(=O)(=O)c2ccc(Cl)cc2)OCCCC[C@H](C)Oc2ccc(NC(=O)c3ccccc3)cc2C1=O,0,0,-,0
CC(C)C#Cc1ccc([C@H]2[C@@H](CO)N3C(=O)CN(C(=O)NC4CCCCC4)C[C@H]23)cc1,-,0,-,0
C[C@H]1CN([C@@H](C)CO)S(=O)(=O)c2ccc(Br)cc2O[C@H]1CN(C)S(=O)(=O)c1ccccc1F,0,0,-,0
C[C@@H]1CN([C@@H](C)CO)C(=O)c2cc(NC(=O)Nc3ccccc3)ccc2O[C@@H](C)CCCCO[C@@H]1CN(C)Cc1ccc(C(F)(F)F)cc1,0,0,0,-82
COc1ccc2c3c(n(C)c2c1)[C@@H](CO)N(C(=O)c1ccc(F)cc1)CC31CCN(C(=O)Nc2ccc(F)cc2)CC1,-,0,-,-87
C[C@@H]1CN([C@@H](C)CO)C(=O)c2cc(C#CCc3ccccc3)cnc2O[C@@H]1CN(C)C(=O)C1CCC1,0,0,0,0
CC(C)NS(=O)(=O)c1ccc(NC(=O)C2CCCCC2C(=O)O)cc1 (centres undefined),-,-,0,-
CO[C@H]1CN(C)C(=O)c2ccc(NS(=O)(=O)c3cccc(F)c3)cc2OC[C@@H](C)N(Cc2cc(F)ccc2F)C[C@H]1C,-,0,0,0
C[C@H]1CN([C@@H](C)CO)C(=O)c2ccccc2-c2ccccc2CO[C@@H]1CN(C)Cc1ccc(Cl)c(Cl)c1,-,0,-,-85
O=C(Nc1ccc(C(F)(F)F)cc1)N1C[C@@H]2N[C@H](C1)C2c1ccc(-c2cccc(F)c2)cc1 (some centres undefined),-,0,-,-83.5!
N#C[C@H]1[C@@H](c2ccc(C#Cc3ccccc3F)cc2)[C@@H](CO)N1C(=O)C1CCCCC1,0,0,0,-92.6
Cc1ccc(S(=O)(=O)N(C)C[C@@H]2OCCCC[C@@H](C)Oc3ccc(NC(=O)Nc4ccc(F)cc4)cc3C(=O)N([C@@H](C)CO)C[C@H]2C)cc1,-,0,0,0
C[C@@H]1CN([C@@H](C)CO)C(=O)c2cc(C#CCc3ccccc3)cnc2O[C@H]1CN(C)CC1CCCC1,0,0,0,-86
CC(C)NC(=O)Nc1cccc2c1O[C@H](CN(C)Cc1ccc(C(=O)Nc3ccccc3N)cc1)[C@H](C)CN([C@H](C)CO)C2=O,-,0,0,0
N#C[C@H]1[C@H](c2ccc(C#Cc3ccccc3F)cc2)[C@H](CO)N1C(=O)C1CC1,0,0,-,0
CO[C@H]1CN(C)C(=O)c2cc(NC(=O)c3ccc(-c4ccccc4)cc3)ccc2OC[C@H](C)NC[C@H]1C,-,-,0,-92.2
C[C@@H]1CN([C@H](C)CO)C(=O)c2cc(C#Cc3ccccc3)cnc2O[C@H]1CN(C)C(=O)CCN1CCCCC1,0,0,0,-89.8
CO[C@@H]1CN(C)C(=O)c2ccc(NC(=O)Nc3cc(F)ccc3F)cc2OC[C@@H](C)NC[C@@H]1C,0,0,0,0
C[C@H]1CCCCO[C@H](CN(C)CC2CC2)[C@@H](C)CN([C@@H](C)CO)C(=O)c2cc(NC(=O)Nc3ccc4c(c3)OCO4)ccc2O1,0,0,-,-90
O=C(CCN1CCCCC1)NCC[C@H]1CC[C@H](NC(=O)Cc2cccnc2)[C@@H](CO)O1,0,0,0,0
CCCC(=O)N1CC2(C1)CN(Cc1ccc(Cl)cc1)[C@H](CO)c1[nH]c3cc(OC)ccc3c12,-,0,-,-90.1
O=C(Nc1cccc(F)c1)N1CC(=O)N2[C@H](C1)[C@@H](c1ccc(C#CC3CC3)cc1)[C@@H]2CO,-,0,-,-82.1
N#C[C@@H]1[C@H](c2ccc(C#Cc3ccccc3F)cc2)[C@H](CO)N1C(=O)C1CCCC1,-,0,-,-88.2
SMILES,Tcruzi prolif,KDM4C inh,IDH1 mut inh,Pf Dd2 inh
COc1ccc(CN(C)C[C@H]2OCCCC[C@@H](C)Oc3ccc(NC(=O)Nc4ccc(C(F)(F)F)cc4)cc3C(=O)N([C@@H](C)CO)C[C@H]2C)cc1,0,-,-,-88
CS(=O)(=O)N(CC(=O)Nc1ccc(Br)c(Cl)c1)c1cc(Cl)ccc1Cl,-,-,0,-
COc1ccc(S(=O)(=O)N(C)C[C@H]2Oc3ccc(NS(=O)(=O)c4ccc(Cl)cc4)cc3CC(=O)N([C@@H](C)CO)C[C@H]2C)cc1,0,0,0,0
C[C@@H]1CCCCO[C@H](CN(C)C(=O)CCC(F)(F)F)[C@@H](C)CN([C@H](C)CO)C(=O)c2cc(NC(=O)Nc3ccc4c(c3)OCO4)ccc2O1,0,0,0,-82.6
CCCN1[C@H](CO)[C@H](c2ccc(C3=CCCC3)cc2)[C@H]1CN(C(C)=O)C1CCCC1,-,0,-,-95.2
COc1ccc2c3c(n(C)c2c1)[C@@H](CO)N(C)CC31CN(C(=O)c2ccc3c(c2)OCO3)C1,-,0,-,0
COc1ccc(S(=O)(=O)N(C)C[C@H]2Oc3c(NC(=O)C4CCOCC4)cccc3C(=O)N([C@H](C)CO)C[C@H]2C)cc1,0,0,0,0
COc1ccc2c3c(n(C)c2c1)[C@@H](CO)N(Cc1ccccc1OC)CC31CCN(CC2CC2)CC1,-,-,-,-90.7
COc1ccccc1C#Cc1ccc([C@@H]2[C@@H](C#N)N(C(=O)C3CCCC3)[C@@H]2CO)cc1,-,0,-,0
C[C@H](CO)N1C[C@H](C)[C@H](CN(C)C(=O)Cc2ccncc2)Oc2cc(C#CC3CCCCC3)ccc2S1(=O)=O,0,0,?,-86
CCS(=O)(=O)Nc1ccc2c(c1)C(=O)N(C)[C@H]1CC[C@@H](CC(=O)N3CCCCC3)O[C@@H]1CO2,0,0,-,0
O=C(CCCCC(=O)N/N=C/c1cc(O)ccc1Br)NO,-,-,0,-
O=C(Nc1cccc(F)c1)N1C[C@@H]2N[C@H](C1)C2c1ccc(-c2ccccc2F)cc1 (some centres undefined),-,0,-,0
COc1ccc(NC(=O)N(C)C[C@@H]2OCCCC[C@H](C)Oc3ccc(NC(=O)c4ccccc4)cc3C(=O)N([C@@H](C)CO)C[C@@H]2C)cc1,0,0,-,-84
Cc1ccc(S(=O)(=O)N(C)C[C@@H]2OCCCC[C@@H](C)Oc3ccc(NC(=O)Nc4ccc5c(c4)OCO5)cc3C(=O)N([C@@H](C)CO)C[C@@H]2C)cc1,-,0,-,-83.1
COc1ccc2c3c(n(C)c2c1)[C@@H](CO)N(C(=O)c1ccncc1)CC31CCN(C)CC1,-,-,-,0
